Active and inactive are the calls of the source. No cut-off for these calls is given here.
Experiments:
[1] = target: T1, Peroxisome proliferator-activated receptor alpha (Homo sapiens) (UniProt Q07869); assay: Inhibition of PPARalpha
T1 sequence (whole entry): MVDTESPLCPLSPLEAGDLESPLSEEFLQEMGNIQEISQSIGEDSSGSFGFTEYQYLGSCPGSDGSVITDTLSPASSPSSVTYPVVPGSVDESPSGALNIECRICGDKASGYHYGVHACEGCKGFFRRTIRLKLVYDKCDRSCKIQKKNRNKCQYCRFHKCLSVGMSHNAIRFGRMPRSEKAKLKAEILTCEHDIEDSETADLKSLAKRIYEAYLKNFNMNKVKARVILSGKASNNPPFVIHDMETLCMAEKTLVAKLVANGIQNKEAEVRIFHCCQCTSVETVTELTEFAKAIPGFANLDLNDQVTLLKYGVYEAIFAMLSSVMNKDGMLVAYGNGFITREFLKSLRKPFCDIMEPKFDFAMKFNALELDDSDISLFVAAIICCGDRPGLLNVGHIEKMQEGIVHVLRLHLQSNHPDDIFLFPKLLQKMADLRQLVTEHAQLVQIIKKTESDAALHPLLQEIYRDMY

[2] = Drug concentration in Wistar rat liver at 10 mg/kg, po measured 6 hrs post dose; assay type: ADME, organism-based; design: dose 10 mg/kg, route oral; details: read-out: Drug uptake
Outline: (§1)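 Female Wistar rats given a single oral dose of 10 mg/kg in 10% DMSO. Plasma and liver sampled at eight time points over 24 h, three animals killed per time point. Drug levels measured by LC-MS/MS with an internal standard. […] Values are means ± SD (n = 3).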

[3] = Oral bioavailability in Wistar rat at 10 mg/kg; assay type: ADME, organism-based; details: in vivo
[4] = Cmax in Wistar rat plasma at 10 mg/kg, po; assay type: ADME, organism-based; design: dose 10 mg/kg, route oral; outline: as §1
Rattus norvegicus [5] = assay: Stimulation of fat oxidation in Wistar rat assessed as decrease in respiratory quotient at 50 mg/kg, po administered 2 hrs before lipid load; assay type: functional, organism-based; design: dose 50 mg/kg
Outline: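 Female Wistar rats housed singly in calorimetry cages, acclimated at least 12 h. Dosed orally with 50 mg/kg or vehicle. Two hours later, oral 10 mL/kg 20% Lipofundin MCT (2 g fat/kg) or PBS. O₂ and CO₂ measured every 17 min per cage for 1 min. RQ is CO₂ production/O₂ consumption.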

[6] = AUC (0 to infinity) in Wistar rat liver at 10 mg/kg, po; assay type: ADME, organism-based; design: time infinity, dose 10 mg/kg, route oral; outline: as §1
[7] = Half life in Wistar rat plasma at 3 mg/kg, iv; assay type: ADME, organism-based; design: dose 3 mg/kg, route intravenous
Outline: (§2)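 Wistar rats given an intravenous bolus of 3 mg/kg in 5% solutol solution. Plasma sampled at eight time points over 24 h. Drug quantified by LC-MS/MS against an internal standard. C0h is the concentration immediately after dosing; AUC0-inf, clearance, t1/2 and Vdss were also derived.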

[8] = target: T2, Peroxisome proliferator-activated receptor gamma (Homo sapiens) (UniProt P37231); assay: Inhibition of PPARgamma
T2 sequence (whole entry): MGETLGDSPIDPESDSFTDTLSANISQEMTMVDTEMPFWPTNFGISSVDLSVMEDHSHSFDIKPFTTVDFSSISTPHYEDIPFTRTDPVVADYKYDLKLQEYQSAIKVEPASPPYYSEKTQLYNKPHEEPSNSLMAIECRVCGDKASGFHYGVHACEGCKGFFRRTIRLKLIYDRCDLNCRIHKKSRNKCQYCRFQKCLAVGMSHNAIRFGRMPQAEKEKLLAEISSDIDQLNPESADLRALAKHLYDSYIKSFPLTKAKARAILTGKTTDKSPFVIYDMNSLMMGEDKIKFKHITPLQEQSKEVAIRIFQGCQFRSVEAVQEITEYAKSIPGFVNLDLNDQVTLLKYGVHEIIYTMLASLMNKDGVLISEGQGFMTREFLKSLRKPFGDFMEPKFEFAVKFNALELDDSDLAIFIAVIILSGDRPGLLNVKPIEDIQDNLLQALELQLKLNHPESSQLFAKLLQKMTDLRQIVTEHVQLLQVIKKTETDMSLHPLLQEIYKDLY

[9] = Half life in Wistar rat liver at 10 mg/kg, po; assay type: ADME, organism-based; design: dose 10 mg/kg, route oral; outline: as §1
[10] = target: T3, Pyruvate carboxylase, mitochondrial (Bos taurus) (UniProt Q29RK2); assay: Inhibition of bovine pyruvate carboxylase
T3 sequence (whole entry): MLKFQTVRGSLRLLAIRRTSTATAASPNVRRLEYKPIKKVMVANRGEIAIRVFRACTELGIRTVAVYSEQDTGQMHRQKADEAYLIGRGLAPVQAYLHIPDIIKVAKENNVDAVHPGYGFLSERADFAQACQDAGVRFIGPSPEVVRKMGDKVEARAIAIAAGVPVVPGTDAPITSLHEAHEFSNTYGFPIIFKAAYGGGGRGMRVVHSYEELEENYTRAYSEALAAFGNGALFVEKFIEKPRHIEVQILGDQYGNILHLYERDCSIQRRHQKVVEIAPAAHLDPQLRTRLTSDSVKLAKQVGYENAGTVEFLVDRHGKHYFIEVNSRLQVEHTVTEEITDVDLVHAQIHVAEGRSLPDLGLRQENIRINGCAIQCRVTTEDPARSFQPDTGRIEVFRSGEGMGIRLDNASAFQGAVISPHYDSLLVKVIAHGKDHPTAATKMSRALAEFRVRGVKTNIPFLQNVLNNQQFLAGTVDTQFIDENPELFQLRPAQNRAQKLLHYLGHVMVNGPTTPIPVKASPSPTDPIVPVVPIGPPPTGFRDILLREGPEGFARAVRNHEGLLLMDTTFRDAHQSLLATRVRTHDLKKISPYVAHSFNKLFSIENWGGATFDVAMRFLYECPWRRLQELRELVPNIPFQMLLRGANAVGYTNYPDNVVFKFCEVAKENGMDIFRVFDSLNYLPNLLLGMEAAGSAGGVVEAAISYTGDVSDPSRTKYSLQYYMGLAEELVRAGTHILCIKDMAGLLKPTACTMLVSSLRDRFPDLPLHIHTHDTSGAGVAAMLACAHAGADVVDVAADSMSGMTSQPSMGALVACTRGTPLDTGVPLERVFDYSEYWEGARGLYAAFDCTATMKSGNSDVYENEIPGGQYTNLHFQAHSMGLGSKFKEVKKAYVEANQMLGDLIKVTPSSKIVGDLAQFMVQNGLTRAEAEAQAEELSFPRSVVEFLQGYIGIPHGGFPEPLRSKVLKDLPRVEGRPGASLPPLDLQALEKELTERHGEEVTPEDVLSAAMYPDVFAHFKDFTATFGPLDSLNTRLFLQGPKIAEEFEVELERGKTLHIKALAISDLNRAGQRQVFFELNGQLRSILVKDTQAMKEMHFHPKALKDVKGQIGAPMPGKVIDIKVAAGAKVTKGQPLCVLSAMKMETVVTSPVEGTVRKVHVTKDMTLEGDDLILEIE

Rattus norvegicus [11] = assay: Reduction in plasma triglycerides in obese ZDF rat at 30 mg/kg, po for 3 days measured 4 hrs post last dose; assay type: functional, organism-based; design: dose 30 mg/kg
Outline: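 Female obese ZDF rats, eight weeks old, dosed orally for 3 days with 30 mg/kg in 5% ethanol/5% solutol/90% PBS (n = 8); controls got vehicle, with lean controls alongside. Four hours after the last dose, aortic blood taken under isoflurane. Triglycerides measured by GPD-PAP method; means ± SEM.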

[12] = Clearance in Wistar rat plasma at 3 mg/kg, iv; assay type: ADME, organism-based; design: dose 3 mg/kg, route intravenous; outline: as §2
[13] = Tmax in Wistar rat plasma at 10 mg/kg, po; assay type: ADME, organism-based; design: dose 10 mg/kg, route oral; outline: as §1

inhibition [1]: inactive
concentration at 6 h [2]: 7.59 µM
bioavailability [3]: 98%
Cmax [4]: 3.5 µM
AUC(0-inf) [6]: 120 µM·h
half-life [7]: 90 min
inhibition [8]: inactive
half-life [9]: 180 min
inhibition [10]: inactive
clearance [12]: 26.7 mL/min/kg
Tmax [13]: 2 h
SMILES: CC(=O)N[C@@H](C)CCc1ccc(Oc2ccc(OC(C)C)nc2)cc1
Activity (Rattus norvegicus [5]): Active
Activity (Rattus norvegicus [11]): Active

— ChEMBL document CHEMBL1629448, “Identification and synthesis of novel inhibitors of acetyl-CoA carboxylase with in vitro and in vivo efficacy on fat oxidation” (J Med Chem, 2010)
